Test results reported in ChEMBL document CHEMBL2010673, “Structure-activity relationship of pyrrole based S-nitrosoglutathione reductase inhibitors: carboxamide modification” (Bioorg Med Chem Lett, 2012).
Activity calls are given as the source filed them. The calls are words filed in the database; no cut-off is given here.

Tests used:
[1] = target: 5-hydroxytryptamine receptor 5A (Homo sapiens) (UniProt P47898); assay: Inhibition of 5HT5A receptor at 10 uM by radioligand displacement assay
Summary of the method: (§1)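 Off-target radioligand binding panel. Test compound at 10 µM. Each assay had at least 6 control wells, with or without vehicle, for soluble compounds. Values are percent inhibition of radioligand binding. ≥50% inhibition was scored as a positive response.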

[2] = target: Beta-2 adrenergic receptor (Homo sapiens) (UniProt P07550); assay: Inhibition of Beta2 adrenergic receptor at 10 uM by radioligand displacement assay; summary of the method: as §1
Beta-2 adrenergic receptor (Homo sapiens), sequence (P07550 whole entry, looked up): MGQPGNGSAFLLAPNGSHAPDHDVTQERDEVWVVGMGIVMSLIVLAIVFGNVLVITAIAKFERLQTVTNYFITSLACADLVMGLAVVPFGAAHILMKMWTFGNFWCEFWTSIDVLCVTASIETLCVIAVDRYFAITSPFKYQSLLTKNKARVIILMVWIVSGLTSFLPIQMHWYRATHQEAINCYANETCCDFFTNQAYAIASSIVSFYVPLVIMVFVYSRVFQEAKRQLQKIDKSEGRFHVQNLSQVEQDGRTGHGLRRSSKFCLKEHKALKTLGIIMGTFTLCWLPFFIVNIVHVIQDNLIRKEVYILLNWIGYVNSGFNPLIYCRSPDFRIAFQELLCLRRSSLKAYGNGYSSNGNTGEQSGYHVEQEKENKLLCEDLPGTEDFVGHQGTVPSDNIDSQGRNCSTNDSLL

[3] = target: Histamine H1 receptor (Homo sapiens) (UniProt P35367); assay: Inhibition of H1 receptor at 10 uM by radioligand displacement assay; summary of the method: as §1
Histamine H1 receptor (Homo sapiens), sequence (P35367 whole entry): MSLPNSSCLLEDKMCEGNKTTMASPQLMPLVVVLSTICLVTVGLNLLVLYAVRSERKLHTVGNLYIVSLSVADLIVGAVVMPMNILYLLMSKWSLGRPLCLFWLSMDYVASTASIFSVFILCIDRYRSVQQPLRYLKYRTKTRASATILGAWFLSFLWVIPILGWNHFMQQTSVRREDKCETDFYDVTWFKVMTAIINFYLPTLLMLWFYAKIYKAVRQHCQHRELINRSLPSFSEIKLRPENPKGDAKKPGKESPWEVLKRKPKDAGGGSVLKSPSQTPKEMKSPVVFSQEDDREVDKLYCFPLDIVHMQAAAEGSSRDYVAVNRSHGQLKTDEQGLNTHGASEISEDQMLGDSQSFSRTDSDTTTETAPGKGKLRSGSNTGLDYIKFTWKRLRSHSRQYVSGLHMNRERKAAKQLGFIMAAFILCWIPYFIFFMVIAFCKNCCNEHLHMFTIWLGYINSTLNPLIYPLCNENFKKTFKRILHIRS

[4] = Inhibition of L-type calcium channel at 10 uM by radioligand displacement assay; summary of the method: as §1
[5] = Inhibition of chloride channel at 10 uM by radioligand displacement assay
Summary of the method: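 Off-target panel: radioligand binding to each receptor, channel or transporter with test compound at 10 µM; activity reported as percent inhibition of specific binding. At least 6 control wells with or without vehicle per assay. Inhibition of 50% or greater counted as a positive response.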

[6] = target: Muscarinic acetylcholine receptor M1 (Homo sapiens) (UniProt P11229); assay: Inhibition of M1 receptor at 10 uM by radioligand displacement assay; summary of the method: as §1
Muscarinic acetylcholine receptor M1 (Homo sapiens), sequence (P11229 whole entry): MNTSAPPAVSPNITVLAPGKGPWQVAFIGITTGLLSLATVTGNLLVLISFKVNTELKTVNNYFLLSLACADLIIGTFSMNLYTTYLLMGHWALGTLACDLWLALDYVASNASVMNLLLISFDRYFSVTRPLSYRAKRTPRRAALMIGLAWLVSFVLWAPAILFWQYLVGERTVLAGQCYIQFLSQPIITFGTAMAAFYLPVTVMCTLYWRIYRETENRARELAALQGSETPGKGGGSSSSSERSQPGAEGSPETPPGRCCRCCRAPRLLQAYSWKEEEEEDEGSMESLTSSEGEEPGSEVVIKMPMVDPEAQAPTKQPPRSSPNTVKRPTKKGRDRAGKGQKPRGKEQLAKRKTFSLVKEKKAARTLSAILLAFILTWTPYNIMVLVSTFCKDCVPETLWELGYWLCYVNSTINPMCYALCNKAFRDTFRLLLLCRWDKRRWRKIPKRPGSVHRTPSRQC

[7] = target: Muscarinic acetylcholine receptor M2 (Homo sapiens) (UniProt P08172); assay: Inhibition of M2 receptor at 10 uM by radioligand displacement assay; summary of the method: as §1
Muscarinic acetylcholine receptor M2 (Homo sapiens), sequence (P08172 whole entry): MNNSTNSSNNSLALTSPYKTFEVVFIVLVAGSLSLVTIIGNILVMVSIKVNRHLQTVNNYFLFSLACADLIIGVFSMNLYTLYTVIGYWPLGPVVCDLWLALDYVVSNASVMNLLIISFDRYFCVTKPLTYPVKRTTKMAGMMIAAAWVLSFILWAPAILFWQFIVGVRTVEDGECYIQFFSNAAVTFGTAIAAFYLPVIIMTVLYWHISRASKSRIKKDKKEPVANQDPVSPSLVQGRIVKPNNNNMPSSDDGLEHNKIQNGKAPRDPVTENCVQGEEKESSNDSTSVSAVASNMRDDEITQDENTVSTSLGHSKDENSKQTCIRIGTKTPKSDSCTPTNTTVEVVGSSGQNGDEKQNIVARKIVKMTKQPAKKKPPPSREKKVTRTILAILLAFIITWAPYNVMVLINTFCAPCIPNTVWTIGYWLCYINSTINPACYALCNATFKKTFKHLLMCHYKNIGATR

[8] = target: Vasoactive intestinal polypeptide receptor 1 (Homo sapiens) (UniProt P32241); assay: Inhibition of VPAC1 receptor at 10 uM by radioligand displacement assay; summary of the method: as §1
Vasoactive intestinal polypeptide receptor 1 (Homo sapiens), sequence (P32241 whole entry): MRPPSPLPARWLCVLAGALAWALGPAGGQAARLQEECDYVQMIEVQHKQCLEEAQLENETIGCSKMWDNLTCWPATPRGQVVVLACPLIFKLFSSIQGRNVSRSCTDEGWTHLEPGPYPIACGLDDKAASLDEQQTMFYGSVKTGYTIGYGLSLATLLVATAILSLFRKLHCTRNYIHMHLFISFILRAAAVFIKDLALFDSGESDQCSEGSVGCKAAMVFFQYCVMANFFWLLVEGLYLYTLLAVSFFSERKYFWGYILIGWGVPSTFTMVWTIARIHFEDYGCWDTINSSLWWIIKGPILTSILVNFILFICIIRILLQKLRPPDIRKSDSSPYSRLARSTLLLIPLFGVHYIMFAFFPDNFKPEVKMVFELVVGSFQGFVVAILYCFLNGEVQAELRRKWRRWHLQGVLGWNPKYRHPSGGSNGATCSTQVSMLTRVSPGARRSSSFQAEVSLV

[9] = target: Neuropeptide Y receptor type 1 (Homo sapiens) (UniProt P25929); assay: Inhibition of Y1 receptor at 10 uM by radioligand displacement assay; summary of the method: as §1
Neuropeptide Y receptor type 1 (Homo sapiens), sequence (P25929 whole entry): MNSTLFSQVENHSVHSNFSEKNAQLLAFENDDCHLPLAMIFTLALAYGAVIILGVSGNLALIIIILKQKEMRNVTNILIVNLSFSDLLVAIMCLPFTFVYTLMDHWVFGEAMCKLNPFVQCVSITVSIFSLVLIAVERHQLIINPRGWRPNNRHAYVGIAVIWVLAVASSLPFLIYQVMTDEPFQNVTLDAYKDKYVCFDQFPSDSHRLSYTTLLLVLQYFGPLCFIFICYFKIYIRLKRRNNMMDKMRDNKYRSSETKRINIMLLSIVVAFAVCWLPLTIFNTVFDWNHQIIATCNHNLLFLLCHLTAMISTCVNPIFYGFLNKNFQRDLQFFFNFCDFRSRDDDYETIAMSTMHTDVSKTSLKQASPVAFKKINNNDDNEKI

[10] = target: 5-hydroxytryptamine receptor 2A (Homo sapiens) (UniProt P28223); assay: Inhibition of 5HT2A receptor at 10 uM by radioligand displacement assay; summary of the method: as §1
5-hydroxytryptamine receptor 2A (Homo sapiens), sequence (P28223 whole entry): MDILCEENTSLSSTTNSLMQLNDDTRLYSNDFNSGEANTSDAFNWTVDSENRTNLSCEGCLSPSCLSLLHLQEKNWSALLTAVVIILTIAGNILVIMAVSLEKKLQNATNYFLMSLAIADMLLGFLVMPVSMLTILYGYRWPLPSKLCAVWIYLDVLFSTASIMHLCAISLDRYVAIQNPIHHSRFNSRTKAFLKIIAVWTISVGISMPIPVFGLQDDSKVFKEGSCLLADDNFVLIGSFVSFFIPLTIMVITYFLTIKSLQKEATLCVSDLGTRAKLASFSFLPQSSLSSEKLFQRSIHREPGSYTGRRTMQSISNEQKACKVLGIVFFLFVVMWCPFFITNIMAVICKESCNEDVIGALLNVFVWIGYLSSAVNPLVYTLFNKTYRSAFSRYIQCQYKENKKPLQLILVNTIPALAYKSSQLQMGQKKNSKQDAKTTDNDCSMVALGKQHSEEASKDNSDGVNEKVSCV

[11] = target: Beta-1 adrenergic receptor (Homo sapiens) (UniProt P08588); assay: Inhibition of Beta1 adrenergic receptor at 10 uM by radioligand displacement assay; summary of the method: as §1
Beta-1 adrenergic receptor (Homo sapiens), sequence (P08588 whole entry, looked up): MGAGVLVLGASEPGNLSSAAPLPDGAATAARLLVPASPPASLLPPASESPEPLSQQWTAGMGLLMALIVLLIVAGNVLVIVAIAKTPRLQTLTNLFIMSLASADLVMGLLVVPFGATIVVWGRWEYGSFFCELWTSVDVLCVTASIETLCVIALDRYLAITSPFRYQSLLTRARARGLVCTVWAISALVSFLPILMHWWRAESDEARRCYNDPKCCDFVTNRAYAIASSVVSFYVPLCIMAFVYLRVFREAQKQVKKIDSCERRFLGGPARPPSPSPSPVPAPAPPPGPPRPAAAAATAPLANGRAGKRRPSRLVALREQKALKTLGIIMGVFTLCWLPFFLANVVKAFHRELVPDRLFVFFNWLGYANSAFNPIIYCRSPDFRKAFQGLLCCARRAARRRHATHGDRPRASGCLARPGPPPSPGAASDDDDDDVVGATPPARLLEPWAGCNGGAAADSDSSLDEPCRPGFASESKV

[12] = target: 5-hydroxytryptamine receptor 1B (Homo sapiens) (UniProt P28222); assay: Inhibition of 5HT1b receptor at 10 uM by radioligand displacement assay; summary of the method: as §1
5-hydroxytryptamine receptor 1B (Homo sapiens), sequence (P28222 whole entry): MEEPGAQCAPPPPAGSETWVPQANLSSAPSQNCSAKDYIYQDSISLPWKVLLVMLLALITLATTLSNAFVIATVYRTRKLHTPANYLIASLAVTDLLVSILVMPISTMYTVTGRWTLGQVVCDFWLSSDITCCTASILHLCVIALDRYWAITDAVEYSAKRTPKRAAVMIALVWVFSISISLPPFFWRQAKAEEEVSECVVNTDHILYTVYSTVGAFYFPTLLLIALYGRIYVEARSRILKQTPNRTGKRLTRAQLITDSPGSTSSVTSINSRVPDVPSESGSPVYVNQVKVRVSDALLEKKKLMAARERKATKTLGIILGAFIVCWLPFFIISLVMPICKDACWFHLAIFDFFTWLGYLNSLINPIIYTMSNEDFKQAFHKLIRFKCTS

[13] = target: Endothelin-1 receptor (Homo sapiens) (UniProt P25101); assay: Inhibition of Eta receptor at 10 uM by radioligand displacement assay; summary of the method: as §1
Endothelin-1 receptor (Homo sapiens), sequence (P25101 whole entry): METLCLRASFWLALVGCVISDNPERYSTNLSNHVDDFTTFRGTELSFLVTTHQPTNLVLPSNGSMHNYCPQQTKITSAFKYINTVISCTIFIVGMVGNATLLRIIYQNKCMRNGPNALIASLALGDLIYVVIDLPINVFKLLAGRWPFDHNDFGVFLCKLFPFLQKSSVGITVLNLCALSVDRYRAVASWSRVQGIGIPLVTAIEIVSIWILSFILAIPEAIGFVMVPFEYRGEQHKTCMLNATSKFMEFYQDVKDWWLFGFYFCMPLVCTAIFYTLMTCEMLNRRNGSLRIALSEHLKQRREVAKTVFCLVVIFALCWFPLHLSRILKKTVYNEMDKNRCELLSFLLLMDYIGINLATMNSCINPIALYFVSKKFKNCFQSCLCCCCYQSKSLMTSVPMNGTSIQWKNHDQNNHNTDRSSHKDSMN

[14] = target: Melanocortin receptor 4 (Homo sapiens) (UniProt P32245); assay: Inhibition of MC4 receptor at 10 uM by radioligand displacement assay; summary of the method: as §1
Melanocortin receptor 4 (Homo sapiens), sequence (P32245 whole entry): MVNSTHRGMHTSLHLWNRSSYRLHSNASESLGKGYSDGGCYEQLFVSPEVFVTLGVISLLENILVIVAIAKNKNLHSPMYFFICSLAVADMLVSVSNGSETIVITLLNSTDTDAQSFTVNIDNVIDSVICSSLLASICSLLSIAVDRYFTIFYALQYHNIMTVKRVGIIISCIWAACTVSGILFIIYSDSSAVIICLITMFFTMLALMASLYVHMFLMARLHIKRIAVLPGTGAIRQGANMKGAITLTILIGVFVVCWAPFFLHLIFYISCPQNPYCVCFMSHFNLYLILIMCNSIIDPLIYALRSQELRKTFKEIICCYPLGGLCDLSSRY

[15] = tested on: Mus musculus; assay: Toxicity in CD1 mouse assessed as adverse effect in thymus at 50 mg/kg, iv qd administered for 5 days; assay type: organism-based; set-up: dose 50 mg/kg, route intravenous; details: in vivo, 120 h
Summary of the method: (§2)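 Male CD-1 mice dosed IV once daily for 5 days at 1, 10 or 50 mg/kg. Toxicity judged by histology of liver, spleen and thymus, and a no-observed-adverse-effect level (NOAEL) derived from the study.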

[16] = tested on: Mus musculus; assay: Toxicity in CD1 mouse assessed as adverse effect in spleen at 10 mg/kg, iv qd administered for 5 days; assay type: organism-based; set-up: dose 10 mg/kg, route intravenous; details: in vivo, 120 h; summary of the method: as §2
[17] = Toxicity in iv dosed CD1 mouse administered qd for 5 days; assay type: organism-based; details: in vivo; summary of the method: as §2
[18] = tested on: Mus musculus; assay: Toxicity in CD1 mouse assessed as adverse effect in spleen at 50 mg/kg, iv qd administered for 5 days; assay type: organism-based; set-up: dose 50 mg/kg, route intravenous; details: in vivo, 120 h; summary of the method: as §2
[19] = tested on: Mus musculus; assay: Toxicity in CD1 mouse assessed as adverse effect in thymus iv qd administered for 5 days; details: in vivo, 120 h
[20] = tested on: Mus musculus; assay: Antiasthamatic activity against ovalbumin-induced asthma in ovalbumin-sensitized BALB/c mouse assessed as inhibition of methacholine-induced bronchoconstriction at 1 mg/kg, iv administered 24 hrs prior to methacholine-challenge by plethysmography; assay type: functional, organism-based; set-up: dose 1 mg/kg
Summary of the method: (§3)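 Mice made asthmatic by ovalbumin exposure. A single 1 mg/kg IV dose was given 24 h before aerosolized methacholine challenge. Controls received IV PBS vehicle or three inhaled doses of Combivent (5.2 mg/kg albuterol + 0.9 mg/kg ipratropium) at 48, 24 and 1 h before challenge. Bronchoconstriction was read by whole-body plethysmography, and eosinophils were counted in BALF. Data are mean ± SEM, 10 mice per group.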

[21] = tested on: Mus musculus; assay: Toxicity in CD1 mouse assessed as adverse effect in thymus at 10 mg/kg, iv qd administered for 5 days; assay type: organism-based; set-up: dose 10 mg/kg, route intravenous; details: in vivo, 120 h; summary of the method: as §2
[22] = tested on: Mus musculus; assay: Toxicity in CD1 mouse assessed as adverse effect in liver at 10 mg/kg, iv qd administered for 5 days; assay type: organism-based; set-up: dose 10 mg/kg, route intravenous; details: in vivo, 120 h; summary of the method: as §2
[23] = tested on: Mus musculus; assay: Antiasthamatic activity against ovalbumin-induced asthma in ovalbumin-sensitized BALB/c mouse assessed as inhibition of methacholine-induced eosinophil infiltration in bronchoalveolar lavage fluid at 1 mg/kg, iv administered 24 hrs prior to methacholine-challenge by light microscopy; assay type: functional, organism-based; set-up: dose 1 mg/kg; details: Lung; summary of the method: as §3
[24] = tested on: Mus musculus; assay: Toxicity in CD1 mouse assessed as adverse effect in liver at 50 mg/kg, iv qd administered for 5 days; assay type: organism-based; set-up: dose 50 mg/kg, route intravenous; details: in vivo, 120 h; summary of the method: as §2

SMILES | inhibition [1] | inhibition [2] | inhibition [3] | inhibition [4] | inhibition [5] | inhibition [6] | inhibition [7] | inhibition [8] | inhibition [9] | inhibition [10] | inhibition [11] | inhibition [12] | inhibition [13] | inhibition [14] | further results
Cc1cc(NS(C)(=O)=O)ccc1-n1c(CCC(=O)O)ccc1-c1ccc(-n2ccnc2)cc1 | inactive | inactive | inactive | inactive | inactive | inactive | inactive | inactive | inactive | inactive | inactive | inactive | inactive | inactive | 
Cc1cc(NS(C)(=O)=O)ccc1-n1c(CCC(=O)O)ccc1-c1ccc(-n2ccnc2C)s1 | inactive | inactive | inactive | inactive | inactive | inactive | inactive | inactive | inactive | inactive | inactive | inactive | inactive | inactive | Activity [15]: Toxic; Activity [16]: Toxic; NOAEL at 120 h [17]: 1 mg/kg/day; Activity [18]: Toxic; Activity [19]: Toxic; Activity [20]: Active; Activity [21]: Toxic; Activity [22]: Toxic; Activity [23]: Active; Activity [24]: Toxic
